Holding throughout (type): functional
The species entered for assay [1] is Homo sapiens. Briefly: Intensity calculated on a weight basis relative to an 85500 ppm sucrose solution at a concentration of 1013 ppm (mean value). In short, it runs like this:
(§1)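 Trained human panel tasted aqueous solutions of purity-checked (≥95 weight percent) compounds cleared for mutagenicity and mouse oral toxicity. Weight-basis intensity I_w = perceived intensity × (85500 ppm sucrose / compound concentration in ppm). The mean is reported with 2S_m limits; data deviating excessively at 95% confidence were rejected by the t-value method.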

For assay [2], the species on record is Homo sapiens. Briefly: Bitter character at a concentration of 1013 ppm (mean value). In short, it runs like this:
(§2)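 Trained human panel tasted aqueous solutions. Each judge reported whether there was an aftertaste and its character (sweet, bitter or bitter-sweet). The value is the percentage of judgments reporting a bitter aftertaste.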

The species entered for assay [3] is Homo sapiens. As to the kind of experiment: Other taste character at a concentration of 1013 ppm (mean value). The method in brief:
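Trained human panel tasted aqueous solutions of each compound. Aftertaste is scored as the percentage of judgments reporting one, with its character coded sweet (s), bitter (b) or bitter-sweet (bs).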

The species named for assay [4] is Homo sapiens. Briefly: Experimentally determined perceived intensity of compound at a concentration of 1013 ppm (mean value). The method in brief:
(§3)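 Trained human sensory panel of judges tasted aqueous solutions of the compound. Samples had to be ≥95 weight % pure (HPLC, proton titration, Karl Fischer), non-mutagenic in five Salmonella typhimurium strains with and without microsomal activation, and non-toxic in a single-oral-dose mouse test. Perceived intensity (Ip) was read from time–intensity curves at 4- or 6-s intervals and averaged. Outliers at the 95% level were rejected by t-value. Values reported as mean (2Sm).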

The species entered for assay [5] is Homo sapiens. As to the kind of experiment: Sweet / Bitter character at a concentration of 1013 ppm (mean value); 28/72.
The species named for assay [6] is Homo sapiens. As to the kind of experiment: Number of taste judgments per compound.
The species named for assay [7] is Homo sapiens. Briefly: Percentage of judgments reporting an aftertaste at a concentration of 1013 ppm and character thereof. In short, it runs like this:
(§4)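 Trained judges tasted aqueous solutions of the compounds, which had to be ≥95 weight percent pure and to have passed mutagenicity and single oral dose toxicity screening. The value is the percentage of panel judgments reporting an aftertaste. Where given, its character is recorded as sweet, bitter or bitter-sweet.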

Assay [8] is filed under the species Homo sapiens. Briefly: Sweet character at a concentration of 1013 ppm (mean value).
The species entered for assay [9] is Homo sapiens. As to the kind of experiment: Intensity calculated on a molar basis relative to a 0.25 M sucrose solution at a concentration of 1013 ppm (mean value). The method in brief:
(§5)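 Trained human judges tasted aqueous solutions of the test compound; compounds were first required to be ≥95 weight percent pure and free of mutagenicity (five Salmonella typhimurium strains, ± microsomal activation) and of single oral dose mouse toxicity. Molar intensity I_m = perceived intensity × (0.25 M sucrose / compound molar concentration). The mean is reported with 2S_m limits; outliers were rejected at 95% confidence by t-value.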

Assay [10] is filed under the species Homo sapiens. As to the kind of experiment: Salty character at a concentration of 1013 ppm (mean value).
The species named for assay [11] is Homo sapiens. As to the kind of experiment: Sour character at a concentration of 1013 ppm (mean value).
The species named for assay [12] is Homo sapiens. Briefly: Sour character at a concentration of 250 ppm (mean value). In short, it runs like this:
(§6)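 Trained human sensory panel (Swartz method) tasted dilute aqueous solutions of the compounds, which had to be ≥95 weight percent pure and free of mutagenicity and toxicity. Taste character is reported as the mean value with 2S_m limits. Data deviating excessively at the 95% confidence level were rejected by the t-value method.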

The species entered for assay [13] is Homo sapiens. As to the kind of experiment: Intensity calculated on a weight basis relative to an 85500 ppm sucrose solution at a concentration of 250 ppm (mean value). The method in brief: as §1
Assay [14] is filed under the species Homo sapiens. Briefly: Bitter character at a concentration of 250 ppm (mean value). In short, it runs like this:
as §2

For assay [15], the species on record is Homo sapiens. Briefly: Experimentally determined perceived intensity of compound at a concentration of 250 ppm (mean value). The method in brief: as §3
For assay [16], the species on record is Homo sapiens. Briefly: Sweet / Bitter character at a concentration of 250 ppm (mean value); 94/6.
Assay [17] is filed under the species Homo sapiens. Briefly: Sweet character at a concentration of 250 ppm (mean value). The method in brief: as §6
For assay [18], the species on record is Homo sapiens. Briefly: Intensity calculated on a molar basis relative to a 0.25 M sucrose solution at a concentration of 250 ppm (mean value). The method in brief:
as §5

The species named for assay [19] is Homo sapiens. As to the kind of experiment: Salty character at a concentration of 250 ppm (mean value). The method in brief: as §6
Assay [20] is filed under the species Homo sapiens. As to the kind of experiment: Other taste character at a concentration of 250 ppm (mean value). The method in brief:
as §6

The species entered for assay [21] is Homo sapiens. As to the kind of experiment: Percentage of judgments reporting an aftertaste at a concentration of 250 ppm and character thereof. In short, it runs like this: as §4
The species entered for assay [22] is Homo sapiens. Briefly: Experimentally determined perceived intensity of compound at a concentration of 2400 ppm (mean value). In short, it runs like this:
as §3

The species named for assay [23] is Homo sapiens. As to the kind of experiment: Percentage of judgments reporting an aftertaste at a concentration of 2400 ppm and character thereof. In short, it runs like this:
as §4

For assay [24], the species on record is Homo sapiens. Briefly: Experimentally determined perceived intensity of compound at a concentration of 4100 ppm (mean value). The method in brief:
as §3

The species named for assay [25] is Homo sapiens. Briefly: Percentage of judgments reporting an aftertaste at a concentration of 495 ppm and character thereof.
The species entered for assay [26] is Homo sapiens. As to the kind of experiment: Experimentally determined perceived intensity of compound at a concentration of 495 ppm (mean value). The method in brief: as §3
The species entered for assay [27] is Homo sapiens. As to the kind of experiment: Sweet / Bitter character at a concentration of 250 ppm (mean value); 0/100.

Turning to `COc1ccc(/C=C/C(=O)c2ccc(OCCCS(=O)(=O)[O-])cc2O)cc1O.[K+]`, the IW in the assay listed under Homo sapiens [1] was 38. Also, the Taste character in the assay listed under Homo sapiens [2] worked out at 59; in the assay filed under Homo sapiens [3], 18; in the assay listed under Homo sapiens [5] it was 28; in the assay listed under Homo sapiens [8] it was 23; in the assay listed under Homo sapiens [10], 0; in the assay listed under Homo sapiens [11] it was 0. The molecule further came in with an IP in the assay listed under Homo sapiens [4] of 0.45. In addition, the Judgments is reported as 12 in the assay filed under Homo sapiens [6] and 100 in the assay filed under Homo sapiens [7]. Moreover, in the assay listed under Homo sapiens [9], the IM is 50.

As to `COc1ccc(CCC(=O)c2c(O)cc(OCCNS(=O)(=O)[O-])cc2O)cc1O.[K+]`, the Taste character in the assay listed under Homo sapiens [12] is listed as 0; in the assay listed under Homo sapiens [14], 6; in the assay listed under Homo sapiens [16], 94; in the assay filed under Homo sapiens [17], 89; in the assay filed under Homo sapiens [19], 0; in the assay filed under Homo sapiens [20], 5. Besides, the IW in the assay filed under Homo sapiens [13] is 350. Besides, the IP in the assay filed under Homo sapiens [15] was 1.03. Also, the Judgments is on record as 12 in the assay listed under Homo sapiens [6] and 100 in the assay listed under Homo sapiens [21]. The IM in the assay listed under Homo sapiens [18] is listed as 480.

In the assay filed under Homo sapiens [22], `COc1ccc(CCC(=O)c2c(O)cc(OC(CCC(=O)[O-])C(=O)[O-])cc2O)cc1O.[Na+].[Na+]` (stereo unspecified) came in with an IP of 0. Also, the Judgments in the assay filed under Homo sapiens [6] amounted to 1; in the assay listed under Homo sapiens [23], 0.

In turn, `COc1ccc(-c2cc(=O)c3c(O)cc(OCCCS(=O)(=O)[O-])cc3o2)cc1O.[K+]` yielded an IP in the assay listed under Homo sapiens [24] of 0. In the assay filed under Homo sapiens [6], this molecule returned a Judgments of 1.

Consider `COc1ccc(CCC(=O)c2c(O)cc(OC(C(=O)[O-])C(=O)[O-])cc2O)cc1O.[Na+].[Na+]`, for which the Judgments in the assay filed under Homo sapiens [25] is 0; in the assay filed under Homo sapiens [6], 1. Moreover, the IP in the assay listed under Homo sapiens [26] came out at 0.

In the case of `O=C(O)CCc1ccc(O)c(O)c1` [DIHYDROCAFFEIC ACID], the Taste character in the assay listed under Homo sapiens [12] amounted to 76; in the assay filed under Homo sapiens [14], 15; in the assay listed under Homo sapiens [17], 0; in the assay listed under Homo sapiens [19], 0; in the assay listed under Homo sapiens [20], 9; in the assay listed under Homo sapiens [27] it was 0. Also, the IW in the assay listed under Homo sapiens [13] is given as 250. Besides, in the assay filed under Homo sapiens [15], the IP came out at 0.73. The Judgments in the assay filed under Homo sapiens [6] is listed as 8; in the assay filed under Homo sapiens [21], 50. Also, the IM in the assay listed under Homo sapiens [18] is 130.

Values taken from ChEMBL document CHEMBL1121813, “Dihydrochalcone sweeteners. A study of the atypical temporal phenomena” (1981).
